In the library only some 2.5% were active in any assay of this set; here they are far more common.
ERAP1 HTS inh: ERAP1 (human) enzyme inhibition; 0.15% of 340,000 active; inhibition, % at 10.7 µM; AID 652197; recombinant ERAP1, Leu-AMC fluorescence, 60 min; Q9NZ08;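 active means mean replicate inhibition of at least 30%, or all replicates individually reaching that 30% level; inactive means mean below 30% and not every replicate reaching it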;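 further: 0% = neutral control wells and 100% = L-leucinethiol positive control wells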
PglD inh: inhibitors of Campylobacter jejuni PglD acetyltransferase. purified PglD enzyme, DTNB colorimetric CoA detection. inhibition, % at 12.5 µM. 0.098% of 360,000 active. AID 602405; in the data active means inhibition above about 16%, passing the limit was not always enough; inconclusive means no clear call, values can overlap the other calls
E-selectin induc: induces E-selectin expression in human endothelial cells. P16581. HUVEC E-selectin immunofluorescence imaging; normalized: neutral wells 0, TNF-alpha wells 100. activation, % at 7.58 µM. AID 686992. 0.37% of 260,000 active;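 active means mean E-selectin-positive cell signal at least 10% of the positive control, reached in at least 60% of replicates, without over 20% cell loss; inconclusive means no rule given, readout overlaps actives, possibly toxicity-flagged; inactive means the rest, including those meeting only one limit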
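Material: HUVEC primary endothelial cells; Amount: 3,000 cells per well; Dosing: single concentration; Medium: EGM-2 growth medium on 0.1% gelatin-coated wells; Read-out basis: percent E-selectin-positive cells; Signal: immunofluorescence imaging; Control set: TNF-alpha, DMSO.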
DENV2 CPE: DENV2-induced cell death inhibition. DENV2-infected cells, cytopathic effect rescue, plate reader. CPE inhibition, % at 9.99 µM. 1.7% of 350,000 active. AID 651640; in the data active means CPE inhibition above about 20%, passing the limit was not always enough; inconclusive means no clear call, values can overlap the other calls; tested in BHK-21 cells;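 further: 0% = median of neutral control wells and 100% = median of positive control wells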
SIRT5 inh: sirtuin-5 (human) deacylase inhibition | Q9NXA8 | Purified SirT5, succinyl-peptide AMC, trypsin-coupled fluorescence | inhibition, % at 15 µM | 1.1% of 330,000 active; in the data active means inhibition above about 15%; inconclusive means no clear call, values can overlap the other calls
Target sequence (Q9NXA8 whole entry, looked up): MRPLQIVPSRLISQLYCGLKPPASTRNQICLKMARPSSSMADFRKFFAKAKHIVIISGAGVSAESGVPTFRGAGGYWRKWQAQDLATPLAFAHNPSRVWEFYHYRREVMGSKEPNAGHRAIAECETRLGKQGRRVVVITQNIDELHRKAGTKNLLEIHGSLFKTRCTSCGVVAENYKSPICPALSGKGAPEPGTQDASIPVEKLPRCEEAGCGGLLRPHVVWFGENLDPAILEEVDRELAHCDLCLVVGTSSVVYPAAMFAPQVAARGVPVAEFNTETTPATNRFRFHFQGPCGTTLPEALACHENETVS
* hit, by the source's call; ? = inconclusive; nt = no result given; ! = not active in a repeat.

SMILES	ERAP1 HTS inh	PglD inh	E-selectin induc	DENV2 CPE	SIRT5 inh
C[C@@H]1CN([C@H](C)CO)C(=O)Cc2cc(NC(=O)Cc3cn(C)c4ccccc34)ccc2O[C@H]1CN(C)Cc1ccc(-c2ccccc2)cc1	-2	nt	0	-11	-1
C[C@H](CO)N1C[C@H](C)[C@@H](CN(C)C(=O)NC2CCCCC2)Oc2ccc(NS(=O)(=O)c3ccccc3)cc2C1=O	-4	-2	49*!	0	1
Cn1cnc(CCNC(=O)C[C@@H]2CC[C@@H]3[C@H](COC[C@H](O)CN3C(=O)C3CCCC3)O2)c1	0	2	0	-4	24*
CC(=O)Nc1ccc(NC(=O)CSc2nc(=O)n(CCCN3CCOCC3)c3c2CCC3)cc1	0	5	0	0	nt
CC1c2ccccc2N(S(=O)(=O)c2ccccc2)C1C (stereo not drawn)	-3	-4	0	5	nt
NCc1csc(NC(=O)Nc2cccc(Cl)c2)n1	-4	-2	0	25*	nt
Cc1ccc(C(c2sc3nc(C)nn3c2O)N2CCN(C(=O)c3ccco3)CC2)cc1 (stereo not drawn)	-3	6	nt	-5	-2
COc1cc(NC(=S)Nc2cccc(C)n2)cc(OC)c1OC	0	nt	0	16	0
C[C@@H]1CN([C@@H](C)CO)C(=O)Cc2cc(NC(=O)C3CC3)ccc2O[C@H]1CN(C)Cc1ccncc1	1	1	0	5	-3
CS(=O)(=O)c1cccc(S(=O)(=O)N2CCN(c3ccccn3)CC2)c1	-3	1	0	1	-1
CN(C)Cc1csc(NC(=O)Nc2cccc(Cl)c2)n1	-4	5	0	-1	nt
COc1ccc(S(=O)(=O)Nc2ccc3c(c2)C(=O)N([C@@H](C)CO)C[C@@H](C)[C@H](CN(C)Cc2ccc4c(c2)OCO4)OCCCC[C@@H](C)O3)cc1	-4	-2	2	56*	4
NC(=O)c1ccc[n+](CC(=O)c2ccc(Br)cc2)c1	-2	nt	2	nt	-5
CCOc1ccccc1N(CC(=O)NCCSc1ccccn1)S(=O)(=O)c1ccccc1	-1	1	1	2	2
O=C(C[C@@H]1CC[C@H](NS(=O)(=O)c2ccc(F)cc2)[C@@H](CO)O1)NCc1ccncn1	0	0	-2	4	-7
COc1ccc2c3c(n(C)c2c1)[C@H](CO)NCC31CN(Cc2ccc(F)cc2)C1	1	nt	0	-1	-9
C[C@@H]1CN([C@@H](C)CO)S(=O)(=O)c2ccc(C#Cc3ccncc3)cc2O[C@H]1CN(C)S(=O)(=O)c1ccc(F)cc1	-6	-3	nt	nt	2
C[C@H](CO)N1C[C@H](C)[C@H](CN(C)S(=O)(=O)c2cccs2)Oc2ccc(NS(=O)(=O)c3cccs3)cc2CC1=O	nt	nt	0	nt	nt
C[C@H]1CCCCO[C@H](CN(C)C(=O)NC2CCCCC2)[C@@H](C)CN([C@@H](C)CO)C(=O)c2cc(NS(=O)(=O)c3cn(C)cn3)ccc2O1	5	2	1	-1	-3
CC(C)NC(=O)CSCc1cccc(Br)c1	2	5	nt	2	19*
Cc1ccc(C(=O)NC(=S)c2c(C)cc3ccccn23)cc1	2	6	0	85*	nt
NC(=S)NN=Cc1ccc(-c2ccc(S(=O)(=O)Nc3ncccn3)cc2)o1	2	nt	nt	8	46*
O=C(NCc1cccc(Cl)c1)c1ccc(-c2cccnc2)c2ccoc12	0	-5	0	3	nt
O=C1CC(c2ccccc2)Oc2cc(O)cc(O)c21 (stereo not drawn)	-2	3	nt	70*	1
NC(=O)C1CCN(C(=O)Cc2ccc(-c3ccccc3)cc2)CC1	4	-5	0	8	-1
SMILES	ERAP1 HTS inh	PglD inh	E-selectin induc	DENV2 CPE	SIRT5 inh
CC(=O)N1[C@H](CO)[C@H](c2ccccc2)C12CN(C(=O)c1ccc3c(c1)OCO3)C2	-4	nt	0	1	-2
CC(C)C[C@@H](CN=[N+]=[N-])N1CCN(CC(C)C)CCC1=O	-4	0	0	87*	nt
CCc1nc2ccc(C(=O)NCCN3CCNC3=O)cn2c1N(CC)Cc1cccc(Br)c1	-2	-2	0	15	-3
Cc1ccc(S(=O)(=O)N(C)C[C@@H]2Oc3ccc(NC(=O)Nc4ccc(F)cc4)cc3CC(=O)N([C@H](C)CO)C[C@@H]2C)cc1	-2	-3	3	2	0
CC(=O)C1=C(C)Nc2ncnn2C1c1ccc(F)cc1 (stereo not drawn)	-5	-8	0	2	0
N#Cc1ccccc1OCc1nnc(-c2ccccc2Br)o1	-2	6	nt	8	-4
CC(C)C[C@H](NC(=O)[C@@H](O)[C@H](N)Cc1ccccc1)C(=O)O	nt	nt	2	3	0
COC(=O)c1c(-c2ccc(N(C)C)cc2)sc2ccc(OC)cc12	16	-1	1	nt	-1
Cc1cccc(N=[N+]([O-])c2cccc(C)n2)n1	0	-3	nt	27*	2
C=CCOC(=O)C1=C(C)NC(=S)NC1/C=C/c1ccccc1 (stereo not drawn)	nt	3	nt	nt	nt
COc1ccc2c3c(n(C)c2c1)[C@H](CO)NCC31CCN(Cc2ccccc2F)CC1	nt	nt	0	31*	nt
O=C(NC[C@H]1[C@H](c2ccccc2)[C@H](CO)N1Cc1cccnc1)c1ccccn1	nt	2	0	11	17*
CCc1ccccc1N(C(=O)c1ccco1)C(C(=O)NC1CCCC1)c1cccnc1 (stereo not drawn)	-1	1	nt	54*	-5
COc1ccc(NC(=O)N(C)C[C@@H]2OCCCC[C@@H](C)Oc3ccc(NC(=O)Nc4ccc(C(F)(F)F)cc4)cc3C(=O)N([C@@H](C)CO)C[C@@H]2C)cc1	-1	nt	0	-7	16*
O=C(/C=C/c1ccco1)Nc1cccc(C(=O)Nc2ccccc2C(=O)O)c1	-4	-3	nt	?	21*
COc1cccc(-c2ccc3c(c2)O[C@H](CN(C)CC2CC2)[C@H](C)CN([C@H](C)CO)S3(=O)=O)c1	2	3	0	10	-6
Cn1cccc1CN1CCC[C@]2(N[C@H](c3ccccc3)[C@@H]3C(=O)N(Cc4ccccc4)C(=O)[C@@H]32)C1=O	3	4	0	41*	1
C[C@H](NC(=O)C[C@@H]1CC[C@@H](NC(=O)CN2CCOCC2)[C@H](CO)O1)c1ccccc1	-3	0	-1	5	8
CCN1CCCC1CNS(=O)(=O)c1cccc(C(F)(F)F)c1 (stereo not drawn)	30*	nt	5	7	5
C[C@@H]1CCCCO[C@H](CN(C)CC2CCCCC2)[C@@H](C)CN([C@H](C)CO)C(=O)c2cc(NC(=O)Nc3ccccc3)ccc2O1	0	4	0	21*	5

Screens from PubChem.
